The text below walks through data of ChEMBL document CHEMBL4350987, “Design, synthesis and biological evaluation of novel substituted purine isosters as EGFR kinase inhibitors, with promising pharmacokinetic profile and in vivo efficacy” (Eur J Med Chem, 2019).

In series [1] the target is Receptor tyrosine-protein kinase erbB-2 (Homo sapiens) (UniProt P04626). In words: Inhibition of human recombinant GST-tagged HER2 (catalytic domain 676 to end residues) autophosphorylation expressed in baculovirus infected Sf9 cells using poly( Glu, Tyr) 4:1 as substrate at 1 uM incubated for 60 mins by ELISA relative to control. The procedure, abridged:
(§1)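 Wells coated with poly-Glu,Tyr (4:1), 20 µg/well overnight at 4 °C, then blocked with 5% BSA. GST-HER2 added at 200 ng/mL final in HEPES/NaCl/NaVO₄/BSA buffer. Reaction started with ATP spanning Km plus 10 mM MnCl₂ final, run 60 min at 37 °C, stopped with EDTA. Phosphotyrosine detected with HRP anti-pTyr and ABTS at 405 nm; triplicate.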
A general note: ELISA stands for enzyme-linked immunosorbent assay.

Series [2] in a line: Drug uptake in human A549 cells overexpressing EGFR at 1 uM measured after 48 hrs by LC-MS/MS analysis. Type of series: ADME, cell-based. The settings on record: a549, 48 h. The procedure, abridged: (§2)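 A549 cells plated at 1.5×10^5 cells/well and exposed to 1 µM compound for 1, 4, 8, 24 and 48 h. Cells washed twice with ice-cold PBS, then lysed. Intracellular amount measured by LC-MS/MS against standard curves with a stable internal standard.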

Series [3] is described as follows: Cmax in C57BL/6N mouse at 34 micromol/kg, po measured upto 24 hrs by LC-MS/MS analysis. The series is classed as ADME, organism-based. Further details: route oral. The settings on record: in vivo, 34 µmol/kg. The procedure, abridged: (§3)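 Male C57BL/6N mice, 10-12 weeks old, n = 5 per group, fasted overnight, single oral gavage dose in 0.5% carboxymethyl cellulose: 0.1% Tween 80 in water. Serial tail bleeds of 10 μL at 0.25, 0.5, 1, 2, 4, 6, 8 and 24 h into 0.1 M citric acid pH 4.5, stored at -80 °C. Samples processed by protein precipitation and evaporation, then quantified in blood by LC-MS/MS.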

The next series has as its system MCF7. In words: Antiproliferative activity against human MCF7 cells assessed as reduction in cell viability incubated for 72 hrs by MTT assay. Type of series: functional, cell-based. The settings on record: MCF7, 72 h. The procedure, abridged:
(§4)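 Cells seeded at 5×10^3/well in complete medium (DMEM or RPMI, 10% FBS) and left 24 h at 37 °C, 5% CO2. Compounds added at 0.5–150 μM for 72 h. MTT (0.3 mg/mL in PBS) applied for 3 h, formazan dissolved in DMSO, OD read at 570 nm against 650 nm reference. IC50 from four-parameter logistic fit; three experiments in triplicate.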

Series [4] concerns the target Epidermal growth factor receptor (Homo sapiens) (UniProt P00533). Kind of series: Inhibition of EGFR autophosphorylation in human A549 cells overexpressing EGFR at 1 to 10 uM treated with compound for 10 mins prior to EGF stimulation for 10 mins by Western blot analysis. Type of series: cell-based. The procedure, abridged: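 A549 cells grown to 60-70% confluence, then serum-starved 24 h. Exposed to compound for 10 min, then stimulated with 100 ng/mL EGF for 10 min at 37 °C and lysed in RIPA with protease inhibitors. About 10 µg protein run on SDS-PAGE, blotted to PVDF. Phospho- and total EGFR probed at 1:1000, HRP secondaries, ECL detection; β-actin for normalization.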
Background: Immunoblotting shows a protein as a band on a membrane.

Series [5] is described as follows: Tmax in C57BL/6N mouse at 34 micromol/kg, po measured upto 24 hrs by LC-MS/MS analysis. Type of series: ADME, organism-based. Particulars: in vivo, 34 µmol/kg. The procedure, abridged:
as §3

Series [6] deals with Receptor tyrosine-protein kinase erbB-2 (Homo sapiens) (UniProt P04626). In words: Inhibition of human recombinant GST-tagged HER2 (catalytic domain 676 to end residues) autophosphorylation expressed in baculovirus infected Sf9 cells using poly( Glu, Tyr) 4:1 as substrate at 10 uM incubated for 60 mins by ELISA relative to control. The procedure, abridged: as §1
The subject of series [7] is HCC1954. Kind of series: Antiproliferative activity against human HCC1954 cells overexpressing HER2 assessed as reduction in cell viability incubated for 72 hrs by MTT assay. Type of series: functional, cell-based. The settings on record: HCC1954, 72 h. The procedure, abridged: as §4
Background: Formazan colour is commonly taken as a measure of viable cells.

Series [8] concerns A549. In words: Antiproliferative activity against human A549 cells overexpressing EGFR assessed as reduction in cell viability at 1 to 60 uM incubated for 72 hrs by MTT assay. Type of series: functional, cell-based.
Series [9] in a line: AUC (1 to 48 hrs) in human A549 cells overexpressing EGFR at 1 uM measured per 0.1 million cells by LC-MS/MS analysis. Particulars: a549, 48 h.
Series [10] deals with HCC1954. In words: Antiproliferative activity against human HCC1954 cells overexpressing HER2 assessed as reduction in cell viability at 1 to 60 uM incubated for 72 hrs by MTT assay. The series is classed as functional, cell-based.
Another series deals with NCI-H1975. In words: Antiproliferative activity against human NCI-H1975 cells assessed as reduction in cell viability incubated for 72 hrs by MTT assay. Type of series: functional, cell-based. Particulars: NCI-H1975, 72 h. The procedure, abridged:
as §4

Series [11] is described as follows: AUC (0 to 24 hrs) in C57BL/6N mouse at 34 micromol/kg, po measured upto 24 hrs by LC-MS/MS analysis. Type of series: ADME, organism-based. Further details: time < 24 hr, route oral. The settings on record: in vivo, 34 µmol/kg. The procedure, abridged: as §3
In series [12] the test system is A549. Kind of series: Antiproliferative activity against human A549 cells overexpressing EGFR assessed as reduction in cell viability incubated for 72 hrs by MTT assay. The settings on record: A549, 72 h. The series is classed as functional, cell-based. The procedure, abridged: as §4
For series [13], the target named is Receptor tyrosine-protein kinase erbB-2 (Homo sapiens) (UniProt P04626). Kind of series: Inhibition of HER2 autophosphorylation in human HCC1954 cells overexpressing HER2 at 0.02 to 2 uM incubated for 1 hr by Western blot analysis. The series is classed as cell-based. The procedure, abridged:
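HCC-1954 cells at 60-70% confluence exposed to 0.02 and 2 μM compound for 1 h, then lysed in RIPA with protease inhibitors. About 10 µg protein separated by SDS-PAGE and blotted to PVDF. Phospho- and total HER2 antibodies at 1:1000, HRP secondaries, ECL read-out; β-actin used for normalization.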

Series [14] is described as follows: Drug concentration in NOD/SCID mouse blood xenografted with human A549 cells overexpressing EGFR at 86 micromol/kg, po administered once daily for 27 days and measured at day 27 at 2 hrs after last administered dose by LC-MS/MS analysis. The series is classed as ADME, organism-based. Particulars: 86 µmol/kg, read-out: Ct. The procedure, abridged:
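A549 xenografts in NOD/SCID mice dosed orally once daily for 27 days, vehicle 0.5% carboxymethyl cellulose: 0.1% Tween 80 in water. Blood collected 2 h after the final dose on day 27, with animals euthanized under isoflurane. Drug level quantified by LC-MS/MS.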

The nature of series [15]: Toxicity in NOD/SCID mouse xenografted with human A549 cells overexpressing EGFR assessed as changes in body weight at 86 micromol/kg, po administered once daily for 27 days. Particulars: in vivo, 648 h. The series is classed as organism-based. The procedure, abridged:
(§5)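 NOD/SCID mice (n=4 per group, 2 male, 2 female) injected in each flank with 5×10⁶ A549 cells in DMEM, 10% FBS. Daily oral dosing started at about 150–160 mm³ tumors; vehicle 0.5% carboxymethyl cellulose: 0.1% Tween 80 in water. Caliper measurements every three days, V = π×D×d²/6. Body weight and signs of discomfort monitored. Study ended day 27, 2 h post last dose.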

Series [16] is described as follows: Drug uptake in human A549 cells overexpressing EGFR at 1 uM measured after 24 hrs by LC-MS/MS analysis. The series is classed as ADME, cell-based. The settings on record: a549, 24 h. The procedure, abridged:
as §2

The subject of series [17] is A549. In words: Antitumor activity against human A549 cells overexpressing EGFR xenografted in NOD/SCID mouse assessed as tumor volume at 86 micromol/kg, po administered once daily for 27 days measured at day 27 at 2 hrs after last administered dose (reference value: 1869 +/- 134 mm3). The series is classed as functional. The procedure, abridged: as §5

The source made the active and inactive calls. The rule behind the calls is not given here.

Chain of Receptor tyrosine-protein kinase erbB-2 (Homo sapiens) (P04626 whole entry, the tested form may be a part): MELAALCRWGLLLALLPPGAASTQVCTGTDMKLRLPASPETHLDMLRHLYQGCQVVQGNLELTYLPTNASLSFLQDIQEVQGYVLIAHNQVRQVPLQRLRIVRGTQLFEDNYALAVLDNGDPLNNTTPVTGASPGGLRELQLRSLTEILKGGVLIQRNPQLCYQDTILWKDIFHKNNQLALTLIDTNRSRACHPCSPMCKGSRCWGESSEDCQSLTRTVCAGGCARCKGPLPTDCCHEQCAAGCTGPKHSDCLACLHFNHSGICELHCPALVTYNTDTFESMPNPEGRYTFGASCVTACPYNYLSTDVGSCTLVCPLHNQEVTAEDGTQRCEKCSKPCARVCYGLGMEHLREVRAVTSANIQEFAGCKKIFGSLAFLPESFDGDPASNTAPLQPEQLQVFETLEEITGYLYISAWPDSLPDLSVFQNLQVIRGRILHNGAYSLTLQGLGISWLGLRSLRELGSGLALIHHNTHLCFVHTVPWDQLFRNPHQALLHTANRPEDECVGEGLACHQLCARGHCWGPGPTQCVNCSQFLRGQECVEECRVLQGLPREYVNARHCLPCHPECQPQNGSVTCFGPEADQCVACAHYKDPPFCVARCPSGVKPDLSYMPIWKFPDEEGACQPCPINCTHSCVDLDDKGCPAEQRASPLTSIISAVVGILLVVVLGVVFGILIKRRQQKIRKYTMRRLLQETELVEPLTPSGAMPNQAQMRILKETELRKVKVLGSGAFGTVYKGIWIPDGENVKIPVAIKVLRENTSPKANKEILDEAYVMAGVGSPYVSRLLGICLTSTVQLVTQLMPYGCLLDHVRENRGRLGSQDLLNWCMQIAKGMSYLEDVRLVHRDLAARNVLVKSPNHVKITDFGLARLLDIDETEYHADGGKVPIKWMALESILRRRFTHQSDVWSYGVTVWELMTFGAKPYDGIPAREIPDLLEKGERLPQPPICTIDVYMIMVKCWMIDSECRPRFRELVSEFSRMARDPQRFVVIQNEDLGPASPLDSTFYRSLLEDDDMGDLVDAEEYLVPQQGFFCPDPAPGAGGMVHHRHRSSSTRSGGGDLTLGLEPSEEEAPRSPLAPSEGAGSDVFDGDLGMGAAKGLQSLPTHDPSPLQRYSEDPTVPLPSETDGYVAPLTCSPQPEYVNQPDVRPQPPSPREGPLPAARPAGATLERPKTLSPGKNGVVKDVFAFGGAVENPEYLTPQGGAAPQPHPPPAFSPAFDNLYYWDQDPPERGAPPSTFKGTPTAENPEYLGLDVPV
Chain of Epidermal growth factor receptor (Homo sapiens) (P00533 whole entry): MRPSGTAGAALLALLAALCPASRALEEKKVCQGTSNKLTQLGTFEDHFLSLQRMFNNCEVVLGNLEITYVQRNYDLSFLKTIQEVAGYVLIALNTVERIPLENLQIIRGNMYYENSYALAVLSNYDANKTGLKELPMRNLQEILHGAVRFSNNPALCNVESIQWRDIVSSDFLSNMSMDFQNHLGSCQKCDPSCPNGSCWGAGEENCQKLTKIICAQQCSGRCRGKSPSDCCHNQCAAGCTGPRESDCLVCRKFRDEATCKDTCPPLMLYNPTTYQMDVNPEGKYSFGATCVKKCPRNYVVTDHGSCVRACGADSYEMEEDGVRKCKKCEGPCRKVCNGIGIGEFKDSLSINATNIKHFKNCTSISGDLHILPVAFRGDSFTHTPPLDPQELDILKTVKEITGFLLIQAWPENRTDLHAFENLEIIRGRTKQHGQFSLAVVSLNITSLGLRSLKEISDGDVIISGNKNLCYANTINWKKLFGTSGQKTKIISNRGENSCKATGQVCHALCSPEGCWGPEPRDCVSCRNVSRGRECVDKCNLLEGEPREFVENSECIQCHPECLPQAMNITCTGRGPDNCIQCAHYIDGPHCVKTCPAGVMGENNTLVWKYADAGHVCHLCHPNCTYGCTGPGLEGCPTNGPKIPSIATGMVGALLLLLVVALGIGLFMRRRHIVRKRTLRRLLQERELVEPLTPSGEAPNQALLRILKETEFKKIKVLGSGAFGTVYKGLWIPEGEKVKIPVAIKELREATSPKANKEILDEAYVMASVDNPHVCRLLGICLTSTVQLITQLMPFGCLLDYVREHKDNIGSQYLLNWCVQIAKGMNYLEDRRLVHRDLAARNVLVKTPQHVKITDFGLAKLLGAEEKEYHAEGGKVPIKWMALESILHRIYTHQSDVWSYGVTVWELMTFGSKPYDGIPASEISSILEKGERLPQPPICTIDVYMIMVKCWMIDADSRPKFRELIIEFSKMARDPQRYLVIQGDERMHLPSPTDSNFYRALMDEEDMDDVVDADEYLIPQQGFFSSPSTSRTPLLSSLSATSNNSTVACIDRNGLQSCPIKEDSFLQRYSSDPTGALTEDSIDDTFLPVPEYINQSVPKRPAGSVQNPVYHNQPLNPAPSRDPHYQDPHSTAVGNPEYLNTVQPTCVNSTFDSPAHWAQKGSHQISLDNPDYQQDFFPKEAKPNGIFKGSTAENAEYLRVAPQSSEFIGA

Broadly, the inhibition is the change of the read-out against control, counted positive when it falls. The term Cmax denotes the highest concentration seen after dosing. One may read the IC50 as the concentration that gives 50% inhibition. A word on the Tmax: it is the time at which the peak concentration occurs. What is called AUC(0-t) is the area under the concentration-time curve up to a stated or last time point. Read a low AUC(0-t) as low exposure. As for `CS(=O)(=O)CCNCc1ccc(-c2nc3c(Nc4ccc(OCc5cccc(F)c5)c(Cl)c4)ncnc3[nH]2)o1`, the inhibition turned out to be 28% in [1] and 32% in [6]. Further, in series [2], the Drug uptake is 0.01 nmol/100,000 cells. Besides, the highest level in [3] (Cmax) was 70 nM. In addition, the IC50 in the series with MCF7 turned out to be 105 µM; with HCC1954 [7], 14 µM; in the series on NCI-H1975 it was 30 µM; with A549 [12] it was 33 µM. Also, the inhibition result (in series [4]; in the series on A549 [8]; in the series with HCC1954 [10]) was “Active” throughout. In [5], the Tmax came out at 2 h. Besides, in series [9], the AUC was determined as 0.35 nmol/100.000 cells x h. In addition, in [11], the area under the curve AUC(0-t) at 24 h worked out at 0.87 µM·h.

`CS(=O)(=O)CCNCc1ccc(-c2nc3c(Nc4ccc(OCc5cccc(F)c5)c(Cl)c4)ncc(F)c3[nH]2)o1`: the inhibition came out at 0% in [1] and 13% in [6]. The inhibition result in series [13] was “Active”.

For the compound `Fc1cccc(COc2ccc(Nc3nccc4[nH]c(-c5ccco5)nc34)cc2Cl)c1`, the results for the inhibition in series [1] and in series [6] were 82% and 86%, respectively. Also, the inhibition entry in the series on A549 [8] and with HCC1954 [10] was “inactive” throughout.

In the case of `Fc1cccc(COc2ccc(Nc3ncnc4[nH]c(-c5ccco5)nc34)cc2Cl)c1`, the inhibition is 51% in [1] and 86% in [6]. Moreover, the inhibition entry (in the series on A549 [8]; in [13]; with HCC1954 [10]) was “Active” in each case.

On to `CS(=O)(=O)CCNCc1ccc(-c2nc3c(Nc4ccc(OCc5cccc(F)c5)c(Cl)c4)nccc3[nH]2)o1`, for which the inhibition was determined as 25% in [1] and 34% in series [6]. Besides, the inhibition result in series [4] and in [13] was “Active” throughout.

For the compound `Fc1cccc(COc2ccc(Nc3ccnc4[nH]c(-c5ccco5)nc34)cc2Cl)c1`, the inhibition worked out at 24% in series [1] and 58% in [6]. Also, the Drug uptake in [2] was 0.04 nmol/100,000 cells; in [16], “Active”. Moreover, the concentration at 2 h in [14] worked out at 640 nM. Moreover, the Activity result in series [15] is “Non-Toxic”; in the series on A549 [17], 1311 mm3. The compound also gave a Cmax in series [3] of 300 nM. The half-maximal inhibitory concentration (IC50) in the series with MCF7 worked out at 126 µM; in the series with HCC1954 [7], 9 µM; in the series on NCI-H1975 it was 10 µM; in the series with A549 [12] it was 3 µM. Further, the inhibition entry (in series [4]; with A549 [8]; in the series on HCC1954 [10]) was “Active” each time. In addition, in series [5], the Tmax was determined as 2 h. Further, the AUC in [9] worked out at 1.5 nmol/100.000 cells x h. Moreover, in series [11], the area under the curve AUC(0-t) at 24 h was 2.1 µM·h.

For `Fc1cccc(COc2ccc(Nc3ncc(F)c4[nH]c(-c5ccco5)nc34)cc2Cl)c1`, the inhibition in [1] is 10%; in series [6], 79%.

For the compound `CS(=O)(=O)CCNCc1ccc(-c2nc3c(Nc4ccc(OCc5cccc(F)c5)c(Cl)c4)ccnc3[nH]2)o1`, the values for the inhibition in [1] and in series [6] were 33% and 46%, respectively. For the same compound, the inhibition entry in series [4] and in series [13] was “Active” throughout. Further, the inhibition result in the series with A549 [8] and in the series on HCC1954 [10] was “inactive” in each case.

Take `CS(=O)(=O)CCNCc1ccc(-c2ccc3ncnc(Nc4ccc(OCc5cccc(F)c5)c(Cl)c4)c3c2)o1` [LAPATINIB]: the inhibition in series [1] came to 86%; in series [6] it was 97%. Further, in series [2], the Drug uptake is 0.02 nmol/100,000 cells. Also, in series [14], the concentration at 2 h stood at 2810 nM. The compound further came in with a maximum concentration (Cmax) in series [3] of 1470 nM. In addition, the IC50 with MCF7 came to 95 µM; with HCC1954 [7], 5 µM; in the series with NCI-H1975, 9 µM; with A549 [12] it was 11 µM. For the same compound, in the series with A549 [17], the Activity was found to be 1338 mm3. Moreover, the Tmax in series [5] is 2 h. In [9], this compound came in with an AUC of 1.06 nmol/100.000 cells x h. Also, in series [13], the inhibition entry is “Active”. The area under the curve AUC(0-t) at 24 h in series [11] was 6.7 µM·h.
